Each structure is given as a SMILES string. Where only a bound is given, the exact number is not on record here.

This data set is described as follows: Cytotoxicity in MDCK cells. The class given is cell-based, Canine. The note with it: dog. In short, it runs like this:
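MDCK cells (1 × 10^5/well) grown 24 h at 37 °C, 5% CO2, then washed twice with PBS pH 7.20. Exposed to test compound at 100 to 3.12 μM in p-MEM for 72 h at 37 °C, 5% CO2. Fixed, stained with 0.40% crystal violet in methanol, A490 read. Viability expressed relative to untreated cell control; CC50 by regression. Triplicate.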

For `CCC(CC)O[C@@H]1C=C(C(=O)O)C[C@H](N)[C@H]1NC(C)=O` [OC, Oseltamivir carboxylate], the half-maximal cytotoxic concentration (CC50) (usually the concentration that lowers cell viability or growth by half) at 72 h was > 100 µM.

These data come from publication PMC7138392 (Industrial Crops and Products, 2019).
